PGC1a acetyl inh: inhibitors of PGC1a acetylation signal, primary screen, cell-based, U2OS, AlphaScreen, inhibitor mode. inhibition, % at 15.6 µM. AlphaScreen anti-acetyl-lysine; with virally co-expressed GCN5 acetyltransferase. 350,000 tested, 0.17% active;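 active = every replicate shows inhibition of at least 40%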;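 note: 0% = neutral control wells and 100% = positive control wells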
CAL PDZ FP-1: CAL PDZ peptide-binding inhibitors, primary screen, biochemical, fluorescence polarization, Cer-tagged CAL PDZ, HTS. Golgi-associated PDZ and coiled-coil motif-containing protein (Homo sapiens), Q9HD26. purified CAL PDZ, TMR-peptide fluorescence polarization, 1 h. inhibition, % at 20 µM. 330,000 tested, 0.02% active;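 active = highest replicate inhibition of at least 40%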;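 note: plate controls were DMSO neutral control wells for no effect and unlabeled competitor peptide control wells for full effect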
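Control set: unlabelled peptide and DMSO controls / Material: purified CerCALP PDZ construct / Timing: 1 h incubation at room temperature before polarization reading / Doses: 20 µM, one dose / Detection: fluorescence polarization (mP)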
miR122 inh: miR-122 Renilla sensor signal increase in Huh7, primary screen, miR-122 inhibitor project, cell-based, single point, plate reader. Huh7 miR-122 Renilla luciferase sensor, 48 h; neutral wells = 0, positive control = 100. activation (reporter increase), % at 12.5 µM. 340,000 tested, 0.3% active;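 active = mean replicate activation score at least 90 and every replicate individually at or above 90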;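 note: higher luciferase means less miR-122 activity so hits act as miR-122 inhibitors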
CFTR F508del cor: F508del CFTR correction, initial screen, CFBE line, single point | CFBE cells, YFP halide quenching; stimulated with forskolin plus potentiator P3; % fluorescence drop versus neutral controls | activity (quench increase), % at 7.58 µM | 350,000 tested, 0.36% active | AID 720511, 2013;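 active = mean added fluorescence quench of at least 8% versus neutral control, with both replicates also reaching 8%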;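 note: cells transiently co-express mutant CFTR-F508del with the halide-sensitive YFP; corrector assay measuring rescue of mutant channel to the surface after 24 h compound exposure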
ARNT-TACC3 inh: disruptors of ARNT/TACC3 protein interaction, primary screen, biochemical, AlphaScreen, single concentration; Transforming acidic coiled-coil-containing protein 3 (Homo sapiens), Q9Y6A5; AlphaScreen His-ARNT PAS-B/GST-TACC3 binding, luminescence; TACC3 fragment carries E629A point mutation; inhibition, % at 9.99 µM; 390,000 tested, 0.66% active; AID 623870, 2012;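 active = mean inhibition of replicates at least 50% and at least half of replicates each reaching 50%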;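 note: 0% = complete ARNT plus TACC3 wells and 100% = ARNT alone without TACC3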
CAL PDZ FP-2: untagged CAL PDZ binding inhibitors, primary screen, biochemical, fluorescence polarization, HTS; Golgi-associated PDZ and coiled-coil motif-containing protein (Homo sapiens), Q9HD26; purified CAL PDZ, TMR-peptide fluorescence polarization, 1 h; inhibition, % at 24.9 µM; 300,000 tested, 0.92% active; AID 602252, 2012;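 active = mean inhibition of at least 30% with at least half of replicates also reaching 30%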;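 note: 0% = DMSO neutral control and 100% = excess unlabeled competitor peptide PRC23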
An asterisk follows results filed as active; u = inconclusive; x = no result given; + = active, no number; [ ] = another dose, or the depositor's remark. This is a sample that favours compounds with a hit; in the whole collection about 1.7% have one here.

SMILES	PGC1a acetyl inh	CAL PDZ FP-1	miR122 inh	CFTR F508del cor	ARNT-TACC3 inh	CAL PDZ FP-2
Cc1ccc(CNc2nc(N)c([N+](=O)[O-])c(NCCO)n2)cc1	-1	0	8	1	-7	62*
COc1ccccc1NC(=O)N[C@H]1CC[C@@H](CC(=O)N2CCC(Cc3ccccc3)CC2)O[C@H]1CO	-5	x	x	-6	5	x
O=[N+]([O-])c1cc(S(=O)(=O)Nc2ccc(Cl)cc2)ccc1N/N=C/c1ccncc1	x	-1	279*	1	-2	-2
CCOc1ccc(S(=O)(=O)N(C)c2ccc(OCC(=O)N3c4ccc(C)cc4C4CN(C)CCC43)cc2)cc1 (stereo not given)	75*	-3	8	1	-1	-1
Cc1ccc(C)c(C2NC(=O)c3ccccc3N2)c1 (stereo not given)	x	0	x	8.8*	-30	7
Cc1noc(C)c1NC(=O)Nc1cccc2c1O[C@@H](CN(C)Cc1ccc(Oc3ccccc3)cc1)[C@H](C)CN([C@@H](C)CO)C2=O	-14	x	-8[16.7 µM]	-2	0	x
N[C@@H](Cc1ccc(O)c(O)c1)C(=O)O	-2	1	2	2	3	4
NC(=O)c1ccc(NC(=O)COC(=O)C2CCN(S(=O)(=O)c3cccs3)CC2)cc1	-2	0	-12	1	4	130*
COc1ccc(NS(=O)(=O)c2cc(C)ccc2OC)cc1OC	6	-1	95*	x	0	-5
CN(C)S(=O)(=O)c1cc(NC(=O)Cn2ccsc2=N)ccc1Cl	x	0	x	-3	-4	101*
C[C@@H]1CCCCO[C@@H](CN(C)CC2CC2)[C@H](C)CN([C@H](C)CO)C(=O)c2cc(NC(=O)CCCN(C)C)ccc2O1	1	x	x	1	x	x
C=CCn1c(SCC(=O)NC2CC2)nnc1-c1ccccn1	-3	-2	10	0	9	-4
COc1cc(C)c(S(=O)(=O)NOCc2ccccc2)c(C)c1C	-31	0	84	1	-2	0
Clc1nc(-c2ccccn2)nc2scc(-c3ccccc3)c12	-21	-2	-3	x	60*	-3
C[C@@H]1CCCCO[C@H](CN(C)C(=O)Nc2ccc(F)cc2)[C@@H](C)CN([C@@H](C)CO)C(=O)c2cc(NC(=O)Nc3ccccc3)ccc2O1	7	x	5[16.7 µM]	-5	1	x
CCN1[C@H](C(=O)NCCc2cn(C)cn2)[C@@H](CO)[C@@H]2Cn3c(ccc(-c4ccncc4)c3=O)[C@@H]21	x	x	1[16.7 µM]	2	0	x
O=C(O)c1cc2c(cc1Cl)N1CCCCCC1=NS2(=O)=O	x	1	x	-3	-5	51*
Cc1ccc(Nc2nc(C(=O)NCc3ccco3)cs2)cc1	x	2	162*	x	9	x
O=C(CSc1ccc2nnc(-c3ccccn3)n2n1)N1CCN(c2ccccc2)CC1	3	0	4	-2	67*	x
Cc1ccccc1S(=O)(=O)N[C@H]1CC[C@@H](CCNS(=O)(=O)c2cccc(F)c2)O[C@H]1CO	-1	x	x	0	6	x
Cc1cc(C)n2nc(SCc3cccc(S(=O)(=O)N(C)C)c3)nc2n1	-5	x	x	1	2	43*
O=C(O)Cc1cccc(=O)c(O)c1C(=O)O	4	0	x	x	93*	-5
CN1CCN(c2ccccc2NC(=O)c2ccc(N3CCCC3)c([N+](=O)[O-])c2)CC1	-7	58*	x	3	17	43*
O=C(C[C@H]1C=C[C@@H](NC(=O)C2CCOCC2)[C@@H](CO)O1)Nc1ccc(-c2ccccc2)cc1	-4	x	-9[16.7 µM]	0	-9	x
NC(=O)NCC(=O)N1CCC(C(O)(c2ccccc2)c2ccccc2)CC1	2	-2	23	-4	-9	79*
SMILES	PGC1a acetyl inh	CAL PDZ FP-1	miR122 inh	CFTR F508del cor	ARNT-TACC3 inh	CAL PDZ FP-2
CCOC(=O)c1cc2c(c(-c3cccc(-c4cccc(OC)c4)c3)n1)[C@H](CCO)N(S(=O)C(C)(C)C)C2 (stereo not given in full)	11	x	x	-2	-6	x
COc1ccc(NC(=O)Nc2ccc3c(c2)[C@@H]2C[C@@H](CC(=O)N4CCCCC4)O[C@H](CO)[C@@H]2O3)cc1	-17	x	-1[16.7 µM]	2	0	x
O=C(N[C@@H]1CC[C@@H](CCNC(=O)C2CCCC2)O[C@@H]1CO)c1ccncc1	-4	x	9[16.7 µM]	2	-3	x
O=C(N/N=C/c1cccs1)c1cccc(NC(=O)c2ccccc2Cl)c1	x	-7	x	9.5*	x	-3
C[C@H](CO)N1C[C@H](C)[C@@H](CN(C)S(=O)(=O)c2cn(C)cn2)OCCCC[C@H](C)Oc2ccc(NS(=O)(=O)c3ccccc3)cc2C1=O	3	x	3[16.7 µM]	2	-10	x
CCOC(=O)Nc1ccc(NS(=O)(=O)c2ccc(C)cc2)cc1	x	-3	206*	x	-3	u
C/C(=N/NC(=O)c1cccs1)c1c(C)[nH]n(-c2nc3ccccc3s2)c1=O	x	-1	x	-1	47*	3
C[C@H](CO)N1C[C@H](C)[C@H](CN(C)S(=O)(=O)c2cccs2)Oc2c(NC(=O)c3ccncc3)cccc2C1=O	12	x	21[16.7 µM]	1	+	x
Cc1cc(N(C)N)nc(NC(=O)NS(=O)(=O)c2ccccc2Cl)n1	x	0	x	4	59*	0
COC(=O)[C@@H]1C[C@@H](C(=O)O)[C@H](C)C1(C)C	x	1	x	4	10	43*
COCC(=O)Nc1ccc2c(c1)OC[C@H](C)N(C(=O)NC(C)C)C[C@H](C)[C@H](OC)CN(C)C2=O	3	x	x	-2	1	x
C[C@H](CO)N1C[C@H](C)[C@H](CN(C)Cc2ccccn2)Oc2cc(C3=CCCC3)ccc2S1(=O)=O	-9	x	5[16.7 µM]	1	17	x
COc1ccc(OC)c(S(=O)(=O)N/N=C\c2ccc3c(c2)OCO3)c1	x	-2	105*	-6	-3	-4
Cc1noc(C)c1NC(=O)N(C)C[C@@H]1Oc2ccc(NC(=O)Cn3cnnn3)cc2C(=O)N([C@@H](C)CO)C[C@@H]1C	1	x	-1[16.7 µM]	-1	-7	x
Cc1c(C(=O)C(=O)NCCCn2ccnc2)c2ccccc2n1C	x	-1	x	1	-1	36*
O=C(NCC1CC1)[C@H]1[C@H](CO)[C@H]2Cn3c(ccc(C4=CCCC4)c3=O)[C@H]2N1Cc1ccccc1F	x	x	x	x	15	x

Screening data as filed in PubChem BioAssay.
